Laboratory results published in PubChem BioAssay.
Activity calls are given as the source filed them.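 How the source made its calls, unless noted: active means inhibition of the reporter signal at or above 50%; inactive means inhibition below 50%.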

Tests used:
[1] = inhibitors of TNFa-induced NFkB p65 translocation, primary screen, imaging, HUVEC, MLSMR starter and 10KST1 sets (AID 438;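 active means inhibition above 20% together with a positive visual image hit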;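 further: compound added about 3h40 before a 20 min TNFalpha stimulation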;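 on inhibition: signal is the nuclear over cytoplasmic p65 intensity ratio per well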); conditions: HUVEC TNFa-induced p65 nuclear translocation; cell count: measured here: nuclei count (cytotoxicity indicator), at 2.08 µM; inhibition: at 2 µM, stronger effect = higher value, 0% TNFa-plus-vehicle, 100% no-TNFa wells
[2] = inhibitors of mutant huntingtin aggregation, primary screen, imaging, exon1htt(103Q)mCFP cells, high-content imaging (AID 483;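 active means visual image review flags a hit and inhibition of aggregation exceeds 20%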;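 further: compound exposure lasted 3 days before fixation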;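 on nuclei count: percent of the per-plate median nuclei count of sample wells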); conditions: exon1htt(103Q)mCFP cell line, aggregate imaging, at 2 µM; inhibition of aggregation: stronger effect = higher value; nuclei count: measured here: cell count, toxicity
[3] = inhibitors of E-selectin induction by TNFa, primary screen, imaging, HUVEC, immunofluorescence, MLSMR starter and 10KST1 sets (AID 487;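 active means visually confirmed hit in the image check and inhibition above 20%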;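 on inhibition: signal is fraction of cell area covered by stained E-selectin grains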;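 on nuclei count: 100% = median nuclei count of all wells on the same plate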); conditions: HUVEC TNFalpha-induced E-selectin immunofluorescence imaging, at 2 µM; inhibition: stronger effect = higher value; nuclei count: measured here: cell number, toxicity
[4] = molecular target: Voltage-gated potassium channel subunit beta-2 (Rattus norvegicus) (UniProt P62483); assay: KvBeta enzyme negative modulators, primary screen, biochemical, NADPH fluorescence (AID 622;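 active means fluorescence slope higher than the sample average by over 3 SD, cut at about -0.22 in these data, passing the limit was not always enough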;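 further: slope of raw intensity against log time taken from 70 to 1610 s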); conditions: recombinant KvBeta, 4-cyanobenzaldehyde reduction, at 10 µM, stronger effect = higher value
[5] = molecular target: Voltage-gated potassium channel subunit beta-2 (Rattus norvegicus) (UniProt P62483); assay: KvBeta positive modulators, primary screen, biochemical, NADPH fluorescence (AID 623;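 active means NADPH fluorescence slope more negative than the mean of all samples by about 3 SD, 99.7% confidence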;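 further: fluorescence intensity change per second fitted from 20 to 320 s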); conditions: Recombinant KvBeta, NADPH fluorescence decrease slope, 10 min; at 10 µM; stronger effect = lower value
[6] = molecular target: Muscarinic acetylcholine receptor M4 (Homo sapiens) (UniProt P08173); assay: compounds altering M4/GIRK thallium flux, either direction, primary screen, M4 allosteric agonist project, cell-based, HEK293 M4/GIRK, BTC-AM (AID 625;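 active means fluorescence slope after compound addition differing from the mean of all tested samples at 99.7% confidence, mostly higher but some lower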;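 further: thallium influx through GIRK channels coupled to M4 in HEK293 cells with BTC-AM dye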); conditions: at 10 µM, actives lie on both sides
How it was run: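 assay system = HEK293 cells with M4 receptor and GIRK channels | medium = pH 7.3 thallium assay buffer | doses = 10 µM final, single point | timing = cells overnight at 37 °C, BTC-AM loading 1 h, reads 2 min total | signal = BTC-AM fluorescence, 1 Hz kinetic reads | read-out = post-addition slope, 15–24 s, of baseline-normalized fluorescence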

[7] = inhibitors of Sendai virus-induced IRF3 signaling, primary screen, TLR/RLR signaling modifier project, cell-based, Sendai virus stimulus, luciferase, 10K MLSCN set (AID 602276;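 active means inhibition at or above 50% at 10 µM; inactive means inhibition below 50%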;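 further: firefly luciferase from ISG56 promoter only with Renilla not read in this screen; 0% = Sendai virus plus DMSO and 100% = medium plus DMSO without virus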); conditions: HEK293 RL24 IRF3 luciferase reporter, at 10 µM, stronger effect = higher value
[8] = inhibitors of poly I:C-induced TLR3 signaling, primary screen, cell-based, poly I:C stimulus, luciferase, 10K MLSCN set (AID 602277); conditions: HEK293-TLR3 RL24 IRF3 luciferase reporter, at 10 µM, stronger effect = higher value

Muscarinic acetylcholine receptor M4 (Homo sapiens), sequence (P08173 whole entry, looked up): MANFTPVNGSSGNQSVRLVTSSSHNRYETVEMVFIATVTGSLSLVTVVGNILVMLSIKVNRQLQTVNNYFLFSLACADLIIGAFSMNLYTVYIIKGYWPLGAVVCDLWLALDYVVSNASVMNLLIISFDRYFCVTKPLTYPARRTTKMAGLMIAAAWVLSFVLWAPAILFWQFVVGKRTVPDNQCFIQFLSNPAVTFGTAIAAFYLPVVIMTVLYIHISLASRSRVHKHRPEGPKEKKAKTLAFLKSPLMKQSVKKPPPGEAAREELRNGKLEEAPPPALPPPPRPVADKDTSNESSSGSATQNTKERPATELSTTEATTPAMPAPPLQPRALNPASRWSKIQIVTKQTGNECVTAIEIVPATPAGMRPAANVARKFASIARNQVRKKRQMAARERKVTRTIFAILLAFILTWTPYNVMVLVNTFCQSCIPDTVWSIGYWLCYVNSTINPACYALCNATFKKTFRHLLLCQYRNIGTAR
Voltage-gated potassium channel subunit beta-2 (Rattus norvegicus), sequence (P62483 whole entry, looked up): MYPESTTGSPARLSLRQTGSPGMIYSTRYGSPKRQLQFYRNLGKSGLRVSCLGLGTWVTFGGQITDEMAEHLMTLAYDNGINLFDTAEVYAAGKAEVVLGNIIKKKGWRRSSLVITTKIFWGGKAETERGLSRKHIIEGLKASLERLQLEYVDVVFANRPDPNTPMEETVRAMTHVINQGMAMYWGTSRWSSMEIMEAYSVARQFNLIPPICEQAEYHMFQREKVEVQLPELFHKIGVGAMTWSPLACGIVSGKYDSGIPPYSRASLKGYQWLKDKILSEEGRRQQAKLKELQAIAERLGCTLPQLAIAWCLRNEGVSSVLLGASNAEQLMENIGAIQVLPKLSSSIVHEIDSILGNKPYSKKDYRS

Which cell count [1] does the source give for `COC(=O)Cc1c(C)nc2nc(-c3ccco3)[nH]n2c1=O` here?
The cell count was 409.

What about the inhibition [1] of the same compound?
The inhibition was 1.2% (inactive).

What about the inhibition of aggregation [2] of the same compound?
The inhibition of aggregation was 5.5% (inactive).

What about the nuclei count [2] of the same compound?
The nuclei count was 93.6%.

What about the inhibition [3] of the same compound?
Its inhibition is -28.5% (inactive).

What about the nuclei count [3] of the same compound?
Its nuclei count is 105%.

And the fluorescence slope [4]?
Its fluorescence slope is -0.467 (inactive).

And the NADPH fluorescence slope [5]?
Its NADPH fluorescence slope is -4e-05 (inactive).

And the fluorescence slope [6]?
Its fluorescence slope is 0.00635 (inactive).

And the inhibition [7]?
The inhibition was 9.5% (inactive).

And the inhibition [8]?
Its inhibition is 19.1% (inactive).

With `CCS(=O)(=O)N1CCC(C(=O)NCc2cccs2)CC1` as the compound, how does the cell count [1] read?
The cell count was 683.

And the inhibition [1]?
The inhibition was -5.9% (inactive).

And the inhibition of aggregation [2]?
Its inhibition of aggregation is 12.4% (inactive).

And the nuclei count [2]?
Its nuclei count is 77.5%.

What about the inhibition [3] of the same compound?
The inhibition was -111% (inactive).

What about the nuclei count [3] of the same compound?
Its nuclei count is 102%.

And the fluorescence slope [4]?
The fluorescence slope was -0.549 (inactive).

And the NADPH fluorescence slope [5]?
The NADPH fluorescence slope was -2e-05 (inactive).

And the fluorescence slope [6]?
Its fluorescence slope is 0.00636 (inactive).

And the inhibition [7]?
Its inhibition is 5.97% (inactive).

What about the inhibition [8] of the same compound?
Its inhibition is 13.7% (inactive).

What does the source list for `CCC(C)OC(=O)n1ccc(C(=O)Nc2nccs2)n1` (stereo not drawn)?
cell count [1]: 604; inhibition [1]: -8.2% (inactive); inhibition of aggregation [2]: 8.2% (inactive); nuclei count [2]: 95%; inhibition [3]: -79.6% (inactive); nuclei count [3]: 131%; fluorescence slope [4]: -0.575 (inactive); NADPH fluorescence slope [5]: -1.9e-05 (inactive); fluorescence slope [6]: 0.00527 (inactive); inhibition [7]: -5.02% (inactive); inhibition [8]: -27.4% (inactive)

Which cell count [1] does the source give for `COc1ccc(Cl)cc1NC(=O)c1oc(C)nc1C` here?
The cell count was 555.

What about the inhibition [1] of the same compound?
The inhibition was -0.7% (inactive).

What about the inhibition of aggregation [2] of the same compound?
Its inhibition of aggregation is -0.3% (inactive).

And the nuclei count [2]?
Its nuclei count is 97.4%.

What about the inhibition [3] of the same compound?
The inhibition was -1% (inactive).

What about the nuclei count [3] of the same compound?
Its nuclei count is 108%.

What about the fluorescence slope [4] of the same compound?
Its fluorescence slope is -0.35 (inactive).

And the NADPH fluorescence slope [5]?
The NADPH fluorescence slope was -4.4e-05 (inactive).

What about the fluorescence slope [6] of the same compound?
Its fluorescence slope is 0.00568 (inactive).

What about the inhibition [7] of the same compound?
The inhibition was 25.6% (inactive).

What about the inhibition [8] of the same compound?
The inhibition was 42.6% (inactive).

With `CC1Cc2ccccc2N1C(=O)Cc1cccs1` (stereo not drawn) as the compound, how does the cell count [1] read?
The cell count was 275.

What about the inhibition [1] of the same compound?
The inhibition was -3.1% (inactive).

And the inhibition of aggregation [2]?
The inhibition of aggregation was 33.8% (inactive).

And the nuclei count [2]?
The nuclei count was 74.7%.

And the inhibition [3]?
The inhibition was 18.4% (inactive).

And the nuclei count [3]?
Its nuclei count is 93.7%.

What about the fluorescence slope [4] of the same compound?
Its fluorescence slope is -0.504 (inactive).

And the NADPH fluorescence slope [5]?
The NADPH fluorescence slope was -3.6e-05 (inactive).

What about the fluorescence slope [6] of the same compound?
The fluorescence slope was 0.00407 (inactive).

What about the inhibition [7] of the same compound?
Its inhibition is 7.14% (inactive).

And the inhibition [8]?
The inhibition was -1.13% (inactive).

For `CC(=O)c1cc(-c2ccccc2)n(CC(=O)N2CCC(N3CCCCC3)CC2)c1C`, which cell count [1] is on record?
The cell count was 263.

And the inhibition [1]?
The inhibition was 7.9% (inactive).

What about the inhibition of aggregation [2] of the same compound?
Its inhibition of aggregation is -0.7% (inactive).

And the nuclei count [2]?
Its nuclei count is 96.8%.

What about the inhibition [3] of the same compound?
Its inhibition is -37.4% (inactive).

What about the nuclei count [3] of the same compound?
Its nuclei count is 115%.

What about the fluorescence slope [4] of the same compound?
The fluorescence slope was -0.545 (inactive).

What about the NADPH fluorescence slope [5] of the same compound?
Its NADPH fluorescence slope is -3.5e-05 (inactive).

What about the fluorescence slope [6] of the same compound?
Its fluorescence slope is 0.00662 (inactive).

What about the inhibition [7] of the same compound?
Its inhibition is 14.8% (inactive).

What about the inhibition [8] of the same compound?
Its inhibition is 30.7% (inactive).

What does the source list for `CCCc1cc(C(N)=O)c(NC(=O)c2ccco2)s1`?
cell count [1]: 356; inhibition [1]: -5.6% (inactive); inhibition of aggregation [2]: 2.7% (inactive); nuclei count [2]: 97.2%; inhibition [3]: -45% (inactive); nuclei count [3]: 111%; fluorescence slope [4]: -0.54 (inactive); NADPH fluorescence slope [5]: -5.6e-05 (inactive); fluorescence slope [6]: 0.00337 (inactive); inhibition [7]: -0.517% (inactive); inhibition [8]: -22.9% (inactive)

Which results are given for `CCC(c1nnnn1CCOC)N(Cc1ccc(C)cc1)Cc1cc2cc(OC)ccc2[nH]c1=O` (stereo not drawn)?
cell count [1]: 519; inhibition [1]: 1.9% (inactive); inhibition of aggregation [2]: 11.8% (inactive); nuclei count [2]: 99.2%; inhibition [3]: -127% (inactive); nuclei count [3]: 134%; fluorescence slope [4]: -0.565 (inactive); NADPH fluorescence slope [5]: -5.3e-05 (inactive); fluorescence slope [6]: 0.00576 (inactive); inhibition [7]: 19% (inactive); inhibition [8]: 27.8% (inactive)
